Consider four molecules from ChEMBL document CHEMBL1138361, “4-acyl-1-(4-aminoalkoxyphenyl)-2-ketopiperazines as a novel class of non-brain-penetrant histamine H3 receptor antagonists” (J Med Chem, 2007).

Data set [1] can be described thus: AUC in CD Sprague-Dawley rat at 3.0 mg/kg, po. The following applies: plasma. Type of data set: ADME, organism-based. Further details: dose 3 mg/kg, route oral. In outline: (§1)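 Single iv and oral doses given to male CD Sprague-Dawley rats (1 mg/kg iv, 3 mg/kg po) and male Beagle dogs (1 mg/kg iv, 2 mg/kg po). Vehicle was a DMSO-PEG 200-water (5:45:50) solution. Serial and terminal blood samples were taken at time points up to 7, 12 or 24 h postdose.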

Data set [2] can be described thus: Clearance in Beagle dog at 1.0 mg/kg, iv. Further details: dose 1 mg/kg, route intravenous. The settings on record: in vivo. Type of data set: ADME, organism-based, Canis lupus familiaris. In outline: as §1
Data set [3] can be described thus: Volume of distribution in CD Sprague-Dawley rat at 1.0 mg/kg, iv. Type of data set: ADME, organism-based. Details: dose 1 mg/kg, route intravenous. The settings on record: in vivo. In outline:
as §1

The nature of data set [4]: Cmax in Beagle dog at 2.0 mg/kg, po. Type of data set: ADME, organism-based, Canis lupus familiaris. Further details: dose 2 mg/kg, route oral. The following applies: in vivo. Put shortly:
as §1

Data set [5] is described as follows: AUC in Beagle dog at 2.0 mg/kg, po. The class given is ADME, organism-based, Canis lupus familiaris. Further details: dose 2 mg/kg, route oral. The following applies: plasma. In outline: as §1
Data set [6] can be described thus: Oral bioavailability in Beagle dog at 2.0 mg/kg, po. The class given is ADME, organism-based, Canis lupus familiaris. The following applies: in vivo. Put shortly:
as §1

Data set [7] in a line: Tmax in Beagle dog at 2.0 mg/kg, po. The class given is ADME, organism-based, Canis lupus familiaris. Further details: dose 2 mg/kg, route oral. The settings on record: in vivo. Put shortly: as §1
Data set [8] is described as follows: Cmax in CD Sprague-Dawley rat at 3.0 mg/kg, po. Type of data set: ADME, organism-based. Further details: dose 3 mg/kg, route oral. The settings on record: in vivo. Put shortly: as §1
Data set [9] in a line: Tmax in CD Sprague-Dawley rat at 1.0 mg/kg, iv. Type of data set: ADME, organism-based. Further details: dose 1 mg/kg, route intravenous. The following applies: in vivo. Put shortly:
as §1

Data set [10] in a line: Ratio of drug level in brain to blood in CD Sprague-Dawley rat at 1 mg/kg, iv after 5 mins. The class given is ADME, organism-based. Further details: dose 1 mg/kg, route intravenous. The settings on record: brain and blood. In outline: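 Male CD Sprague-Dawley rats were dosed iv in DMSO-PEG 200-water (5:45:50). Blood and brain were collected 5 min postdose under terminal isoflurane anesthesia. Blood was protein-precipitated; brain was homogenized and extracted. Parent drug was quantified by LCMS/MS.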

Data set [11] in a line: Clearance in CD Sprague-Dawley rat at 1.0 mg/kg, iv. Further details: dose 1 mg/kg, route intravenous. The following applies: in vivo. The class given is ADME, organism-based. In outline: as §1
Data set [12] in a line: Cmax in Beagle dog at 1.0 mg/kg, iv. Type of data set: ADME, organism-based, Canis lupus familiaris. Further details: dose 1 mg/kg, route intravenous. The following applies: in vivo. In outline:
as §1

The nature of data set [13]: Half life in CD Sprague-Dawley rat at 1.0 mg/kg, iv. Type of data set: ADME, organism-based. Details: dose 1 mg/kg, route intravenous. The settings on record: in vivo. In outline: as §1
Data set [14] in a line: Tmax in Beagle dog at 1.0 mg/kg, iv. Details: dose 1 mg/kg, route intravenous. The class given is ADME, organism-based, Canis lupus familiaris. The settings on record: in vivo. Put shortly: as §1
Data set [15] can be described thus: Volume of distribution in Beagle dog at 1.0 mg/kg, iv. The class given is ADME, organism-based, Canis lupus familiaris. Further details: dose 1 mg/kg, route intravenous. The following applies: in vivo. Put shortly: as §1
The nature of data set [16]: Tmax in CD Sprague-Dawley rat at 3.0 mg/kg, po. The class given is ADME, organism-based. Details: dose 3 mg/kg, route oral. The settings on record: in vivo. Put shortly:
as §1

The nature of data set [17]: Half life in Beagle dog at 1.0 mg/kg, iv. The class given is ADME, organism-based, Canis lupus familiaris. Details: dose 1 mg/kg, route intravenous. The following applies: in vivo. Put shortly: as §1
Data set [18] in a line: Partition coefficient, log D at pH 7.4. The class given is physicochemical. The settings on record: octanol/water. In outline:
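Compound in phosphate buffer was shaken with buffer-saturated octanol (3 × 50 inversions). Phases were separated by centrifugation at 300g for 15 min. Both phases were quantified by HPLC, and log D was calculated from peak areas normalized to injection volume.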

Data set [19] can be described thus: AUC in CD Sprague-Dawley rat at 1.0 mg/kg, iv. Type of data set: ADME, organism-based. Details: dose 1 mg/kg, route intravenous. The settings on record: plasma. Put shortly:
as §1

Data set [20] in a line: AUC in Beagle dog at 1.0 mg/kg, iv. Type of data set: ADME, organism-based, Canis lupus familiaris. Details: dose 1 mg/kg, route intravenous. The following applies: plasma. Put shortly:
as §1

Data set [21] can be described thus: Cmax in CD Sprague-Dawley rat at 1.0 mg/kg, iv. The class given is ADME, organism-based. Further details: dose 1 mg/kg, route intravenous. The settings on record: in vivo. In outline: as §1
The nature of data set [22]: Oral bioavailability in CD Sprague-Dawley rat at 3.0 mg/kg, po. The class given is ADME, organism-based. The following applies: in vivo. In outline: as §1
Data set [23] in a line: Tmax in CD Sprague-Dawley rat at 2.9 mg/kg, po. The class given is ADME, organism-based. Details: dose 2.9 mg/kg, route oral. The settings on record: in vivo.
Data set [24] can be described thus: AUC in CD Sprague-Dawley rat at 2.9 mg/kg, po. The class given is ADME, organism-based. Details: dose 2.9 mg/kg, route oral. The following applies: plasma.
A short description of data set [25]: Oral bioavailability in CD Sprague-Dawley rat at 2.9 mg/kg, po. The class given is ADME, organism-based. The settings on record: in vivo.
Data set [26] is described as follows: Cmax in CD Sprague-Dawley rat at 2.9 mg/kg, po. Details: dose 2.9 mg/kg, route oral. The following applies: in vivo. The class given is ADME, organism-based.

As a reminder, the AUC is the area under the concentration-time curve, a measure of exposure. A higher AUC goes with more exposure. By clearance is commonly meant a measure of how efficiently the substance is removed, as volume per time. A high value points to a high capacity for elimination. A word on the Vd: it is a proportionality between amount in the body and measured concentration, not a real space. The low end stands for confinement near the circulation, the high end for extensive tissue distribution. Broadly, the Cmax is the peak of the concentration-time curve. For orientation: bioavailability means dose-corrected exposure relative to a reference, in per cent. Lower therefore signals poor availability. By Tmax is commonly meant the time from dosing to the highest level. The Kp is the ratio of the level in a tissue or fluid to that in plasma or blood. For orientation: half-life means the time needed for the level to fall by half in the phase considered. High values mean slow decline, low ones rapid decline. The logD is the decadic logarithm of the distribution of all forms, ionised or not, between an organic phase and buffer at a given pH. Low values mean lower lipophilicity, high ones higher lipophilicity. As for `N#Cc1ccc(C(=O)N2CCN(c3ccc(OC4CCN(C5CCC5)CC4)cc3)C(=O)C2)cc1.O=CO`, the AUC in data set [1] came out at 1150 ng·h/mL; in [5] it was 1540 ng·h/mL; in data set [19], 601 ng·h/mL; in data set [20] it was 1100 ng·h/mL. Besides, the clearance in [2] was determined as 15 mL/min/kg; in [11], 27 mL/min/kg. Besides, the Vd in data set [3] was found to be 2.2 L/kg; in data set [15] it was 2.3 L/kg. Besides, the maximum concentration (Cmax) was determined as 294 ng/mL in [4], 149 ng/mL in [8], 419 ng/mL in [12] and 350 ng/mL in data set [21]. The bioavailability in data set [6] was 69%. The time of peak concentration (Tmax) was found to be 1 h in data set [7], 4.8 min in data set [9], 4.8 min in data set [14] and 1 h in data set [16]. The concentration ratio (Kp) at 5 min in data set [10] was 0.2. Moreover, the half-life in data set [13] is 1.4 h; in data set [17], 2.3 h. For the same molecule, the pH-dependent lipophilicity (logD) in data set [18] turned out to be 0.38.
In the case of `C[C@@H]1CCCN1CCCOc1ccc(N2CCN(C(=O)c3ccc(F)cc3F)CC2=O)cc1.O=CO`, the exposure (AUC) in data set [1] is 753 ng·h/mL; in [5], 4800 ng·h/mL; in data set [19], 682 ng·h/mL; in data set [20], 2160 ng·h/mL. The clearance worked out at 6.5 mL/min/kg in [2] and 31 mL/min/kg in [11]. The Vd came out at 2 L/kg in [3] and 2.3 L/kg in data set [15]. In addition, the Cmax in data set [4] came to 734 ng/mL; in [8], 109 ng/mL; in data set [12] it was 414 ng/mL; in data set [21] it was 291 ng/mL. Besides, the bioavailability in data set [6] came out at 100%; in data set [22] it was 48%. For the same molecule, the time of peak concentration (Tmax) in data set [7] was found to be 4 h; in data set [9], 4.8 min; in data set [14], 4.8 min; in data set [16], 4 h. Moreover, the Kp at 5 min in data set [10] worked out at 0.2. In addition, the half-life in data set [13] is 1.1 h; in data set [17], 4.3 h. In [18], this molecule showed a logD of -0.08.
As for `O=C(c1ccc(F)cc1)N1CCN(c2ccc(OCCCN3CCCCC3)cc2)C(=O)C1.O=CO`, the exposure (AUC) turned out to be 805 ng·h/mL in data set [1], 3090 ng·h/mL in data set [5], 437 ng·h/mL in data set [19] and 1570 ng·h/mL in [20]. For the same molecule, in data set [3], the Vd is 2.4 L/kg. Besides, the highest concentration (Cmax) in data set [4] worked out at 400 ng/mL; in [8] it was 155 ng/mL; in data set [12], 530 ng/mL; in data set [21], 300 ng/mL. For the same molecule, the values for the bioavailability in data set [6] and in data set [22] were 86% and 61%, respectively. The time to peak (Tmax) was found to be 0.75 h in [7], 4.8 min in data set [9], 4.8 min in data set [14] and 3 h in [16]. The Kp at 5 min in data set [10] worked out at 0.3. Besides, in data set [11], the clearance stood at 37 mL/min/kg. The half-life in data set [13] was 1.5 h. This molecule yielded a pH-dependent lipophilicity (logD) in data set [18] of 0.12.
`Cl.O=C(c1ccc(F)cc1)N1CCN(c2ccc(OC3CCN(C4CCC4)CC3)cc2)C(=O)C1`: the Vd in data set [3] is 2.5 L/kg. The Tmax in [23] is 2 h; in data set [9] it was 4.8 min. The AUC amounted to 760 ng·h/mL in [24] and 837 ng·h/mL in data set [19]. The same molecule gave a clearance in [11] of 18 mL/min/kg. The molecule also returned a bioavailability in data set [25] of 35%. Moreover, in data set [13], the half-life was 2 h. This molecule also registered a logD in data set [18] of 0.9. Moreover, the maximum concentration (Cmax) came out at 337 ng/mL in [21] and 91 ng/mL in [26].
